pIC50: −log10 of the molar value.
What was measured:
[1] = target: T1, C-C chemokine receptor type 4 (Homo sapiens, UniProt P51679); experiment: Antagonist activity at human CCR4 expressed in rat chem-5 cells assessed as inhibition of CCL22-induced calcium flux measured at 2.5 secs time interval for 45 secs by calcium 6 dye-based FLIPR assay; type: functional, cell-based
T1 sequence (P51679 whole entry): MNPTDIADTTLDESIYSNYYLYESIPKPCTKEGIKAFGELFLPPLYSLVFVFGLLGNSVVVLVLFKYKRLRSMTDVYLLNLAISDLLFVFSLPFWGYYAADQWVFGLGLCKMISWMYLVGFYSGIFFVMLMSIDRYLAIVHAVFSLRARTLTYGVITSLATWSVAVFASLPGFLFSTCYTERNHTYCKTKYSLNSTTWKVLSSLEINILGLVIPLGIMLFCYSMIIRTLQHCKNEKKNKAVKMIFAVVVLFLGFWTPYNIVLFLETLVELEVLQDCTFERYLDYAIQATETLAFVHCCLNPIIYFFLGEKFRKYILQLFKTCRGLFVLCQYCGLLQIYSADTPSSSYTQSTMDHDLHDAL
Summary of the method: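 Primary calcium flux assay for CCR4 antagonism, run in the absence of serum.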

[2] = Metabolic stability in rat hepatocytes assessed as parent compound remaining at 1 uM after 60 mins by LC-MS/MS analysis; type: ADME, cell-based, Hepatocyte; settings: read-out: Stability
Summary of the method: (§1)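 Hepatocytes (human or rat). Compound incubated for 60 min; value is % parent remaining.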

[3] = Metabolic stability in human hepatocytes assessed as parent compound remaining at 1 uM after 60 mins by LC-MS/MS analysis; type: ADME, cell-based, Hepatocyte; settings: read-out: Stability; summary of the method: as §1
[4] = Clearance in rat at 0.5 mg/kg, iv; type: ADME, organism-based; settings: in vivo
Summary of the method: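 Rat in vivo PK. Single IV dose of 0.5 mg/kg; clearance in mL/min/kg.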

[5] = Oral bioavailability in rat at 2 mg/kg; type: ADME, organism-based; settings: in vivo
Summary of the method: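 Rat in vivo PK. Oral dose of 2 mg/kg; %F derived.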

Cytochrome P450 1A2 = Cytochrome P450 1A2 (Homo sapiens, UniProt P05177); experiment: Inhibition of CYP1A2 in human liver microsomes using phenacetin as substrate incubated for 20 mins in presence of NADPH by LC-MS/MS analysis; type: ADME
Sequence of Cytochrome P450 1A2 (P05177 whole entry): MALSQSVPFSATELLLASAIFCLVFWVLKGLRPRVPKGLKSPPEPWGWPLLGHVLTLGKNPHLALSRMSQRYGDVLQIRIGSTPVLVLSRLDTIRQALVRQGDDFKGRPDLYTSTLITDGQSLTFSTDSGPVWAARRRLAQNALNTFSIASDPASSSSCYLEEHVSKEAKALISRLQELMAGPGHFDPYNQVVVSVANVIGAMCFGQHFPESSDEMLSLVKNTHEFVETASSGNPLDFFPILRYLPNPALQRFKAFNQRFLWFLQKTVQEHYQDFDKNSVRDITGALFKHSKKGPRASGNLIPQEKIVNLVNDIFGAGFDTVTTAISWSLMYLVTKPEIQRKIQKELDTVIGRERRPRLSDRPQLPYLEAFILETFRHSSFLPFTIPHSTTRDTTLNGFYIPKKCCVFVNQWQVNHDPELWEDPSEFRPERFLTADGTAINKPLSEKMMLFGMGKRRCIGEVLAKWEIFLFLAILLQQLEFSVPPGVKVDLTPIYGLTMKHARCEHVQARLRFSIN

Cytochrome P450 2C9 = Cytochrome P450 2C9 (Homo sapiens, UniProt P11712); experiment: Inhibition of CYP2C9 in human liver microsomes using diclofenac sodium salt as substrate incubated for 20 mins in presence of NADPH by LC-MS/MS analysis; type: ADME
Sequence of Cytochrome P450 2C9 (P11712 whole entry): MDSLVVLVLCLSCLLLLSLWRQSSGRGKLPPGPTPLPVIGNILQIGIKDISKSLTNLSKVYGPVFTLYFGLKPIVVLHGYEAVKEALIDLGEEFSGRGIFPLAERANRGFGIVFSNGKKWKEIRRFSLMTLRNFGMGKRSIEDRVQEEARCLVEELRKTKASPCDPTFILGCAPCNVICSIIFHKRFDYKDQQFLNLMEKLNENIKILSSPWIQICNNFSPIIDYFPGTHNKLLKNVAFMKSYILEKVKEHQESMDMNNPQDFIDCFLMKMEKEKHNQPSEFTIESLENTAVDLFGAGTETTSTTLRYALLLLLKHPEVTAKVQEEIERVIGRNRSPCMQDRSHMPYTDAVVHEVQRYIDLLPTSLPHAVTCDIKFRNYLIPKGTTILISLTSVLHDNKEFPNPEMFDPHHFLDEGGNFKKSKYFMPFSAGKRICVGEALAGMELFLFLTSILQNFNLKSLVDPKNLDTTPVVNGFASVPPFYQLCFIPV

Cytochrome P450 2C19 = Cytochrome P450 2C19 (Homo sapiens, UniProt P33261); experiment: Inhibition of CYP2C19 in human liver microsomes using S-mephenytoin as substrate incubated for 20 mins in presence of NADPH by LC-MS/MS analysis; type: ADME
Sequence of Cytochrome P450 2C19 (P33261 whole entry): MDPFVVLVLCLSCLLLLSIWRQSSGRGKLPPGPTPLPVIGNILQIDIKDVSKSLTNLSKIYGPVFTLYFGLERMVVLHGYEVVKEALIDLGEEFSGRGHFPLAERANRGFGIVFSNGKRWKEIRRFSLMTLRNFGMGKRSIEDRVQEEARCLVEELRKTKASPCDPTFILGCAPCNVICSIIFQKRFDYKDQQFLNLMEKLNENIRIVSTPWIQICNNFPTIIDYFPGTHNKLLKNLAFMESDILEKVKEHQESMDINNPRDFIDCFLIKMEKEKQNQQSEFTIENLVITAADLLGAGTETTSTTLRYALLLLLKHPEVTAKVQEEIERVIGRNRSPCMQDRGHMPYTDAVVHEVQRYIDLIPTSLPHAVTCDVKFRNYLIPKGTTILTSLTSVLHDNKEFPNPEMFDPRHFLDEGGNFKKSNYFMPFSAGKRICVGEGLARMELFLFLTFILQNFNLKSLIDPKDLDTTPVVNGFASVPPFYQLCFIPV

Cytochrome P450 2D6 = Cytochrome P450 2D6 (Homo sapiens, UniProt P10635); experiment: Inhibition of CYP2D6 in human liver microsomes using bufuralol hydrochloride salt as substrate incubated for 20 mins in presence of NADPH by LC-MS/MS analysis; type: ADME
Sequence of Cytochrome P450 2D6 (P10635 whole entry): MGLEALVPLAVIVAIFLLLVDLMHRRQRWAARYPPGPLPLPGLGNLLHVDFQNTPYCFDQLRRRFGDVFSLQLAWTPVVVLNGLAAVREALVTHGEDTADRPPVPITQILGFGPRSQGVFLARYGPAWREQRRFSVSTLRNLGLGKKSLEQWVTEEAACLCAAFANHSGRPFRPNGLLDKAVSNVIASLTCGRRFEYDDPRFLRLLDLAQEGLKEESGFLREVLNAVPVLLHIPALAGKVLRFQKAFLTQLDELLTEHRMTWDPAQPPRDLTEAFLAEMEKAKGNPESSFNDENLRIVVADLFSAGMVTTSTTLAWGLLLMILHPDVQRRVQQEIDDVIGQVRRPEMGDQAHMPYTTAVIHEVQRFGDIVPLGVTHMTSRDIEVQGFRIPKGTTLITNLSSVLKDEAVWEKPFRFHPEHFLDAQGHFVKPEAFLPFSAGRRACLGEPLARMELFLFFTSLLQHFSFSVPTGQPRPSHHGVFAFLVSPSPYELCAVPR

Cytochrome P450 3A4 = Cytochrome P450 3A4 (Homo sapiens, UniProt P08684); experiment: Inhibition of CYP3A4 in human liver microsomes using midazolam hydrochloride as substrate incubated for 20 mins in presence of NADPH by LC-MS/MS analysis; type: ADME
Sequence of Cytochrome P450 3A4 (P08684 whole entry): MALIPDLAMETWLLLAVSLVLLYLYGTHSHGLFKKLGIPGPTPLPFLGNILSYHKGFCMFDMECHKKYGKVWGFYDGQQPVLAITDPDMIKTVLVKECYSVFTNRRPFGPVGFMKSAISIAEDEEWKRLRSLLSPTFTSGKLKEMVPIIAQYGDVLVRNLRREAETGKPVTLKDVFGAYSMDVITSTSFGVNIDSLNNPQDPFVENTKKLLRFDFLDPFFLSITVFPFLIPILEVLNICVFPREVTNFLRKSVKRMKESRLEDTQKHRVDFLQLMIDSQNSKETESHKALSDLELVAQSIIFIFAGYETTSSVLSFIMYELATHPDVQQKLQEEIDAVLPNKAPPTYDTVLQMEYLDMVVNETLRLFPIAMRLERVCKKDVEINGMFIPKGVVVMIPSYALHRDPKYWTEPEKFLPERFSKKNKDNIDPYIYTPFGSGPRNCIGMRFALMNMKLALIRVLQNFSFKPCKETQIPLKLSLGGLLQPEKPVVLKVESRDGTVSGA

CYP3A4 = CYP3A4 (Homo sapiens, UniProt P08684); experiment: Ratio of IC50 for time-dependent inhibition of CYP3A4 in human liver microsomes using midazolam hydrochloride as substrate in presence of NADPH to IC50 for time-dependent inhibition of CYP3A4 in human liver microsomes using midazolam hydrochloride as substrate absence of NADPH; settings: probe midazolam hydrochloride, read-out: Ratio IC50
Sequence of CYP3A4 (P08684 whole entry): as above

Cytochrome P450 = experiment: Induction of CYP450 (unknown origin); type: ADME, protein assay; settings: human

Compound | pIC50 [1] | further results
Cc1nn([C@H](C)c2ccc(Cl)cc2Cl)c2nc(N3CC(N4CCCCC4)C3)cnc12 | < 5.30 | –
CC(=O)NCCN1CCC[C@H](C2CN(c3cnc4c(C)nn([C@H](C)c5ccc(Cl)cc5Cl)c4n3)C2)C1 | 8.22 | remaining at 1 h, 1 µM [2]: 68%; remaining at 1 h, 1 µM [3]: 94%; clearance [4]: 11 mL/min/kg; bioavailability [5]: 13%
Cc1nn([C@H](C)c2ccc(Cl)cc2Cl)c2nc(N3CC([C@H]4CCCN(CCC(=O)O)C4)C3)cnc12 | 7.04 | –
C[C@H](c1ccc(Cl)cc1Cl)n1nc(C#N)c2ncc(N3CC([C@H]4CCCN(CCC(=O)O)C4)C3)nc21 | 7.33 | –
Cc1nn([C@H](C)c2ccc(Cl)cc2Cl)c2nc(N3CC([C@H]4CCCN(CCCS(C)(=O)=O)C4)C3)cnc12 | 7.66 | –
Cc1nn([C@H](C)c2ccc(Cl)cc2Cl)c2nc(N3CC([C@H]4CCCN(CCC(N)=O)C4)C3)cnc12 | 7.38 | –
Cc1nn([C@H](C)c2ccc(Cl)cc2Cl)c2nc(N3CC([C@H]4CCCN(CCS(N)(=O)=O)C4)C3)cnc12 | 7.08 | –
Cc1nn([C@H](C)c2ccc(Cl)cc2Cl)c2nc(N3CC([C@H]4CCCN(CCCO)C4)C3)cnc12 | 7.43 | –
C[C@H](c1ccc(Cl)cc1Cl)n1nc(C#N)c2ncc(N3CC([C@H]4CCCN(CCC(F)(F)F)C4)C3)nc21 | 6.43 | –
C[C@H](c1ccc(Cl)cc1Cl)n1nc(C#N)c2ncc(N3CC([C@H]4CCCN(CC(=O)O)C4)C3)nc21 | 7.44 | –
Cc1nn([C@H](C)c2ccc(Cl)cc2Cl)c2nc(N3CC([C@@H]4CCCN(CCS(N)(=O)=O)C4)C3)cnc12 | 6.34 | –
CCN1CCC(C2CN(c3cnc4c(C)nn([C@H](C)c5ccc(Cl)cc5Cl)c4n3)C2)CC1 | < 5.30 | –
C[C@H](c1ccc(Cl)cc1Cl)n1nc(C#N)c2ncc(N3CC([C@H]4CCCN(Cc5cnc[nH]5)C4)C3)nc21 | 7.68 | –
C[C@H](c1ccc(Cl)cc1Cl)n1nc(C#N)c2ncc(N3CC([C@H]4CCCN(CCC#N)C4)C3)nc21 | 7.55 | –
C[C@H](c1ccc(Cl)cc1Cl)n1nc(C(N)=O)c2ncc(N3CC([C@H]4CCCN(CCO)C4)C3)nc21 | 8.10 | remaining at 1 h, 1 µM [2]: 95%; remaining at 1 h, 1 µM [3]: 95%; clearance [4]: 191 mL/min/kg; bioavailability [5]: 0%
C[C@H](c1ccc(Cl)cc1Cl)n1nc(C(=O)N(C)C)c2ncc(N3CC([C@H]4CCCN(CCO)C4)C3)nc21 | 8.05 | –
CCOC(=O)CN1CCCC(C2CN(c3cnc4c(C)nn([C@H](C)c5ccc(Cl)cc5Cl)c4n3)C2)C1 (stereo partly drawn) | 6.22 | –
Cc1nn([C@H](C)c2ccc(Cl)cc2Cl)c2nc(N3CC([C@H]4CCCN(CCNS(C)(=O)=O)C4)C3)cnc12 | 7.54 | remaining at 1 h, 1 µM [2]: 53%; remaining at 1 h, 1 µM [3]: 85%; clearance [4]: 41.6 mL/min/kg; bioavailability [5]: 11%
Cc1nn([C@H](C)c2ccc(Cl)cc2Cl)c2nc(N3CC(CN(C)C)C3)cnc12 | 5.86 | –
Cc1nn([C@H](C)c2ccc(Cl)cc2Cl)c2nc(N3CC([C@H]4CCCN(CCC(F)(F)F)C4)C3)cnc12 | 6.30 | –
C[C@H](c1ccc(Cl)cc1Cl)n1nc(C(=O)O)c2ncc(N3CC([C@H]4CCCN(CCO)C4)C3)nc21 | < 5.30 | –
Cc1nn([C@H](C)c2ccc(Cl)cc2Cl)c2nc(N3CC([C@H]4CCCN(CCO)C4)C3)cnc12 | 7.62 | remaining at 1 h, 1 µM [2]: 62%; remaining at 1 h, 1 µM [3]: 87%; clearance [4]: 32.3 mL/min/kg; bioavailability [5]: 61%; pIC50 (Cytochrome P450 1A2): < 4.40; pIC50 (Cytochrome P450 2C9): < 4.40; pIC50 (Cytochrome P450 2C19): < 4.40; pIC50 (Cytochrome P450 2D6): < 4.40; pIC50 (Cytochrome P450 3A4): < 4.40; IC50 shift (CYP3A4): 2.6; Activity (Cytochrome P450): Not Active
Cc1nn([C@H](C)c2ccc(Cl)cc2Cl)c2nc(N3CC([C@H]4CCCN(CCNS(=O)(=O)C(C)C)C4)C3)cnc12 | 7.51 | –
Cc1nn([C@H](C)c2ccc(Cl)cc2Cl)c2nc(N3CC([C@H]4CCCN(CCCC(=O)O)C4)C3)cnc12 | 7.16 | –
C[C@H](c1ccc(Cl)cc1Cl)n1nc(C#N)c2ncc(N3CC([C@H]4CCCN(CC#N)C4)C3)nc21 | 5.83 | –
CNC(=O)c1nn([C@H](C)c2ccc(Cl)cc2Cl)c2nc(N3CC([C@H]4CCCN(CCO)C4)C3)cnc12 | 7.60 | –
Cc1nn([C@H](C)c2ccc(Cl)cc2Cl)c2nc(N3CC([C@H]4CCCN(CCS(C)(=O)=O)C4)C3)cnc12 | 7.11 | –
COC(=O)NCCN1CCC[C@H](C2CN(c3cnc4c(C)nn([C@H](C)c5ccc(Cl)cc5Cl)c4n3)C2)C1 | 7.64 | –
Cc1nn([C@H](C)c2ccc(Cl)cc2Cl)c2nc(N3CC(C4CCCN(CCS(N)(=O)=O)C4)C3)cnc12 (stereo partly drawn) | 6.92 | –
Cc1nn([C@H](C)c2ccc(Cl)cc2Cl)c2nc(N3CC([C@H]4CCCN(CCNC(=O)C(C)C)C4)C3)cnc12 | 7.74 | –
